Data: ChEMBL document CHEMBL1134340, “GnRH antagonists: a new generation of long acting analogues incorporating p-ureido-phenylalanines at positions 5 and 6” (J Med Chem, 2001)
Converted amounts (≈) assume the structure as drawn. *1 amine or outer side, *2 acyl side, *3 side chain or, on linkers, in order; H or OH if unused. Where a SMILES comes first, the peptide text is derived from it. [ ]: non-standard residue; d: D form. Phe(4-NH(5-NH2triazol-3-yl)) = Nc1nc(Nc2ccc(C[C@H](N)C(=O)O)cc2)n[nH]1; X1 = Nc1nc(Nc2ccc(C[C@@H](N[*:1])C(=O)[*:2])cc2)n[nH]1; dPhe(4-NHCONH2) = NC(=O)Nc1ccc(C[C@@H](N)C(=O)O)cc1; Phe(4-NHCONH2) = NC(=O)Nc1ccc(C[C@H](N)C(=O)O)cc1; dPhe(4-Cl) = N[C@H](Cc1ccc(Cl)cc1)C(=O)O; d2Nal = N[C@H](Cc1ccc2ccccc2c1)C(=O)O; Lys(iPr) = CC(C)NCCCC[C@H](N)C(=O)O; d3Pal = N[C@H](Cc1cccnc1)C(=O)O

Assays:
[1] = biological target: T1, Gonadotropin-releasing hormone receptor (Homo sapiens, UniProt P30968); experiment: Antagonism of human GnHR receptor, determined in a reporter gene assay in HEK293 cells; type: functional, cell-based
T1 sequence (P30968 whole entry): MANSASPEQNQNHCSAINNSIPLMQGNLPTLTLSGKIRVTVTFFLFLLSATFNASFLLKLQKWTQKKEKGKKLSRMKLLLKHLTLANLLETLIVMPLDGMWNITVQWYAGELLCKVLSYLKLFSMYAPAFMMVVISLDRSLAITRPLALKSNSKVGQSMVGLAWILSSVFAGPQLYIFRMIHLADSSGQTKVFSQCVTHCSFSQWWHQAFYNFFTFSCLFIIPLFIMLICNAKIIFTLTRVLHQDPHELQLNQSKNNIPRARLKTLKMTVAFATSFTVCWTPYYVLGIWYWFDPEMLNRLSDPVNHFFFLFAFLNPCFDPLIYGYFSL
Procedure, shortened: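 HEK293 cells stably expressing cloned human GnRH receptor plus luciferase reporter under LH alpha subunit promoter, plated 24 h before assay. Compound in 1% DMSO added 10 min at 37 °C, then GnRH at 3 nM final; 5 h incubation, luciferase luminescence read. Six concentrations in duplicate; blank-subtracted cps as % of GnRH control; mean of two determinations.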

[2] = biological target: T1, Gonadotropin-releasing hormone receptor; experiment: Competitive antagonism of GnRH-induced response in the reporter gene assay; type: functional; conditions: for Kb: read-out: pA2 (converted)
Procedure, shortened: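 Same HEK293 human GnRH receptor luciferase reporter cells. Seven-point GnRH curve (10 µM to 10 pM final) run in duplicate without or with four to five increasing compound concentrations (10 min preincubation, 37 °C), then 5 h and luminescence. GnRH EC50 at each level by four-parameter logistic fit, giving pA2; mean of two determinations in duplicate.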

Rattus norvegicus [3] = species: Rattus norvegicus; experiment: Compound was tested for inhibition of Leutenizing hormone release at 24 hours (short duration) in castrated male rat assay; type: functional; design: concentration or dose not given beside the values
Procedure, shortened: (§1)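 Male Sprague-Dawley rats (180-200 g), castrated under ether 10 days earlier, 5 per group. 50 µg/rat given sc in 100 µL 40 mM phosphate buffer with 0.1% BSA and 0.6% DMSO; acyline run as internal standard. Tail blood taken predose and at 24, 48, 72, 96 (sometimes 120) h; plasma LH by RIA. Duration classed by >80% LH inhibition at each time.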

Rattus norvegicus [4] = species: Rattus norvegicus; experiment: Compound was tested for histamine release at a concentration of 100 ug/mL; type: functional
Procedure, shortened: (§2)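 Sprague-Dawley rat peritoneal mast cells, Percoll-purified, in heparinized balanced salt solution with albumin, pH 7.2. Cells exposed to compound or vehicle for 2 min at 37 °C. Supernatant histamine measured spectrofluorometrically after o-phthalaldehyde derivatization; pellets lysed for retained histamine. Reported as % of total histamine released, corrected for spontaneous release in vehicle.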

Rattus norvegicus [5] = species: Rattus norvegicus; experiment: Compound was tested for histamine release at a concentration of 30 ug/mL; type: functional; procedure, shortened: as §2
Rattus norvegicus [6] = species: Rattus norvegicus; experiment: Compound was tested for inhibition of Leutenizing hormone release at 96 hours (very long duration) in castrated male rat assay; type: functional; design: concentration or dose not given beside the values; procedure, shortened: as §1
Rattus norvegicus [7] = species: Rattus norvegicus; experiment: Compound was tested for histamine release at a concentration of 300 ug/mL; type: functional; procedure, shortened: as §2
Rattus norvegicus [8] = species: Rattus norvegicus; experiment: Effective dose for histamine release was determined; type: functional
Procedure, shortened: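 ED50 for histamine release calculated from % release values across concentrations in rat peritoneal mast cell assay (2 min, 37 °C, o-phthalaldehyde fluorometric read-out, corrected for vehicle release).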

Rattus norvegicus [9] = species: Rattus norvegicus; experiment: Compound was tested for inhibition of Leutenizing hormone release at 72 hours (long duration) in castrated male rat assay; type: functional; design: concentration or dose not given beside the values; procedure, shortened: as §1
Rattus norvegicus [10] = species: Rattus norvegicus; experiment: Compound was tested for histamine release at a concentration of 10 ug/mL; type: functional; procedure, shortened: as §2

SMILES	IC50 [1] [nM]	Kb [2] [nM]	Inhibition (Rattus norvegicus [3]) [%]	HR (Rattus norvegicus [4]) [%]	HR (Rattus norvegicus [5]) [%]	Inhibition (Rattus norvegicus [6]) [%]	HR (Rattus norvegicus [7]) [%]	other results
CC(=O)Nc1ccc(C[C@@H](NC(=O)[C@H](Cc2ccc(NC(=O)[C@@H]3CC(=O)NC(=O)N3)cc2)N(C)C(=O)[C@H](CO)NC(=O)[C@@H](Cc2cccnc2)NC(=O)[C@@H](Cc2ccc(Cl)cc2)NC(=O)[C@@H](Cc2ccc3ccccc3c2)NC(C)=O)C(=O)N[C@@H](CC(C)C)C(=O)N[C@@H](CCCCNC(C)C)C(=O)N2CCC[C@H]2C(=O)N[C@H](C)C(N)=O)cc1	8.1	0.794	>80	124	50	–	–	–
CC(=O)N[C@H](Cc1ccc2ccccc2c1)C(=O)N[C@H](Cc1ccc(Cl)cc1)C(=O)N[C@H](Cc1cccnc1)C(=O)N[C@@H](CO)C(=O)N[C@@H](Cc1ccc(NC(=O)[C@@H]2CC(=O)NC(=O)N2)cc1)C(=O)N[C@H](Cc1ccc2ccccc2c1)C(=O)N[C@@H](CC(C)C)C(=O)N[C@@H](CCCCNC(C)C)C(=O)N1CCC[C@H]1C(=O)N[C@H](C)C(N)=O	–	–	>80	–	–	–	–	–
CNC(=O)NCc1ccc(C[C@@H](NC(=O)[C@H](Cc2ccc(NC(=O)[C@@H]3CC(=O)NC(=O)N3)cc2)NC(=O)[C@H](CO)NC(=O)[C@@H](Cc2cccnc2)NC(=O)[C@@H](Cc2ccc(Cl)cc2)NC(=O)[C@@H](Cc2ccc3ccccc3c2)NC(C)=O)C(=O)N[C@@H](CC(C)C)C(=O)N[C@@H](CCCCNC(C)C)C(=O)N2CCC[C@H]2C(=O)N[C@H](C)C(N)=O)cc1	–	–	–	56	–	>80	67	–
CC(=O)Nc1ccc(C[C@@H](NC(=O)[C@H](CCNC(N)=O)NC(=O)[C@H](CO)NC(=O)[C@@H](Cc2cccnc2)NC(=O)[C@@H](Cc2ccc(Cl)cc2)NC(=O)[C@@H](Cc2ccc3ccccc3c2)NC(C)=O)C(=O)N[C@@H](CC(C)C)C(=O)N[C@@H](CCCCNC(C)C)C(=O)N2CCC[C@H]2C(=O)N[C@H](C)C(N)=O)cc1	–	–	>80	–	–	–	–	–
CC(=O)N[C@H](Cc1ccc2ccccc2c1)C(=O)N[C@H](Cc1ccc(Cl)cc1)C(=O)N[C@H](Cc1cccnc1)C(=O)N[C@@H](CO)C(=O)N[C@@H](Cc1ccc(NC(=O)[C@@H]2CC(=O)NC(=O)N2)cc1)C(=O)N[C@H](Cc1ccc(CNC(N)=O)cc1)C(=O)N[C@@H](CC(C)C)C(=O)N[C@@H](CCCCNC(C)C)C(=O)N1CCC[C@H]1C(=O)N[C@H](C)C(N)=O	–	–	–	48	21	>80	64	–
CC(=O)Nc1ccc(C[C@@H](NC(=O)[C@H](CNC(N)=O)NC(=O)[C@H](CO)NC(=O)[C@@H](Cc2cccnc2)NC(=O)[C@@H](Cc2ccc(Cl)cc2)NC(=O)[C@@H](Cc2ccc3ccccc3c2)NC(C)=O)C(=O)N[C@@H](CC(C)C)C(=O)N[C@@H](CCCCNC(C)C)C(=O)N2CCC[C@H]2C(=O)N[C@H](C)C(N)=O)cc1	–	–	>80	–	–	–	–	–
CC(=O)N[C@H](Cc1ccc2ccccc2c1)C(=O)N[C@H](Cc1ccc(Cl)cc1)C(=O)N[C@H](Cc1cccnc1)C(=O)N[C@@H](CO)C(=O)N[C@@H](Cc1ccc(NC(=O)[C@H]2CC(=O)NC(=O)N2)cc1)C(=O)N[C@H](Cc1ccc(NC(N)=O)cc1)C(=O)N[C@@H](CC(C)C)C(=O)N[C@@H](CCCCNC(C)C)C(=O)N1CCC[C@H]1C(=O)N[C@H](C)C(N)=O	–	–	–	54	–	>80	68	IC50 ([1]; hek293): 3 nM; pA2 [2]: 8.8; ED50 (Rattus norvegicus [8]): 170 µg/mL (≈ 104 µM)
COc1ccc(NC(=O)NC[C@H](NC(=O)[C@H](CO)NC(=O)[C@@H](Cc2cccnc2)NC(=O)[C@@H](Cc2ccc(Cl)cc2)NC(=O)[C@@H](Cc2ccc3ccccc3c2)NC(C)=O)C(=O)N[C@H](Cc2ccc(NC(C)=O)cc2)C(=O)N[C@@H](CC(C)C)C(=O)N[C@@H](CCCCNC(C)C)C(=O)N2CCC[C@H]2C(=O)N[C@H](C)C(N)=O)cc1	–	–	>80	–	–	–	–	–
CC(=O)N[C@H](Cc1ccc2ccccc2c1)C(=O)N[C@H](Cc1ccc(Cl)cc1)C(=O)N[C@H](Cc1cccnc1)C(=O)N[C@@H](CO)C(=O)N[C@@H](Cc1ccc(NC(=O)[C@H]2CC(=O)NC(=O)N2)cc1)C(=O)N[C@H](Cc1ccc(NC(=O)[C@H]2CC(=O)NC(=O)N2)cc1)C(=O)N[C@@H](CC(C)C)C(=O)N[C@@H](CCCCNC(C)C)C(=O)N1CCC[C@H]1C(=O)N[C@H](C)C(N)=O	–	–	–	69	–	>80	64	IC50 ([1]; hek293): 7.7 nM; pA2 [2]: 9
CCNC(=O)NC[C@H](NC(=O)[C@H](CO)NC(=O)[C@@H](Cc1cccnc1)NC(=O)[C@@H](Cc1ccc(Cl)cc1)NC(=O)[C@@H](Cc1ccc2ccccc2c1)NC(C)=O)C(=O)N[C@H](Cc1ccc(NC(C)=O)cc1)C(=O)N[C@@H](CC(C)C)C(=O)N[C@@H](CCCCNC(C)C)C(=O)N1CCC[C@H]1C(=O)N[C@H](C)C(N)=O	–	–	>80	–	–	–	–	–
CC(=O)N[C@H](Cc1ccc2ccccc2c1)C(=O)N[C@H](Cc1ccc(Cl)cc1)C(=O)N[C@H](Cc1cccnc1)C(=O)N[C@@H](CO)C(=O)N[C@@H](Cc1ccc(NC(=O)[C@@H]2CC(=O)NC(=O)N2)cc1)C(=O)N[C@H](Cc1cccnc1)C(=O)N[C@@H](CC(C)C)C(=O)N[C@@H](CCCCNC(C)C)C(=O)N1CCC[C@H]1C(=O)N[C@H](C)C(N)=O	–	–	–	68	–	>80	62	–

Continued, in another order:

IC50 [1] [nM]	Kb [2] [nM]	SMILES	Inhibition (Rattus norvegicus [3]) [%]	HR (Rattus norvegicus [4]) [%]	HR (Rattus norvegicus [5]) [%]	Inhibition (Rattus norvegicus [6]) [%]	HR (Rattus norvegicus [7]) [%]	other results
2.8	1.58	CC(=O)N[C@H](Cc1ccc2ccccc2c1)C(=O)N[C@H](Cc1ccc(Cl)cc1)C(=O)N[C@H](Cc1cccnc1)C(=O)N[C@@H](CO)C(=O)N[C@@H](Cc1ccc(NC(N)=O)cc1)C(=O)N[C@H](Cc1ccc(NC(N)=O)cc1)C(=O)N[C@@H](CC(C)C)C(=O)N[C@@H](CCCCNC(C)C)C(=O)N1CCC[C@H]1C(=O)N[C@H](C)C(N)=O (Ac-[d2Nal][dPhe(4-Cl)][d3Pal]S[Phe(4-NHCONH2)][dPhe(4-NHCONH2)]L[Lys(iPr)]P[dA]-NH2)	–	153	75	–	–	Inhibition (Rattus norvegicus [9]): >80%; HR (Rattus norvegicus [10]): <10%
8.2	–	CC(=O)Nc1ccc(C[C@@H](NC(=O)[C@H](Cc2ccc(NC(=O)c3cnc(O)nc3O)cc2)NC(=O)[C@H](CO)NC(=O)[C@@H](Cc2cccnc2)NC(=O)[C@@H](Cc2ccc(Cl)cc2)NC(=O)[C@@H](Cc2ccc3ccccc3c2)NC(C)=O)C(=O)N[C@@H](CC(C)C)C(=O)N[C@@H](CCCCNC(C)C)C(=O)N2CCC[C@H]2C(=O)N[C@H](C)C(N)=O)cc1	>80	–	–	–	–	–
5	1.26	CCNC(=O)Nc1ccc(C[C@H](NC(=O)[C@H](CO)NC(=O)[C@@H](Cc2cccnc2)NC(=O)[C@@H](Cc2ccc(Cl)cc2)NC(=O)[C@@H](Cc2ccc3ccccc3c2)NC(C)=O)C(=O)N[C@H](Cc2ccc(NC(=O)NCC)cc2)C(=O)N[C@@H](CC(C)C)C(=O)N[C@@H](CCCCNC(C)C)C(=O)N2CCC[C@H]2C(=O)N[C@H](C)C(N)=O)cc1	>80	–	–	–	–	–
6.8	2.51	CC(=O)Nc1ccc(C[C@H](NC(=O)[C@H](CO)NC(=O)[C@@H](Cc2cccnc2)NC(=O)[C@@H](Cc2ccc(Cl)cc2)NC(=O)[C@@H](Cc2ccc3ccccc3c2)NC(C)=O)C(=O)N[C@H](Cc2ccc(NC(C)=O)cc2)C(=O)N[C@@H](CC(C)C)C(=O)N[C@@H](CCCCNC(C)C)C(=O)N2CCC[C@H]2C(=O)N[C@H](C)C(N)=O)cc1 [ACYLINE]	–	56	43	–	87	Inhibition (Rattus norvegicus [9]): >80%; ED50 (Rattus norvegicus [8]): 66 µg/mL (≈ 43 µM)
6.9	1.58	CC(=O)N[C@H](Cc1ccc2ccccc2c1)C(=O)N[C@H](Cc1ccc(Cl)cc1)C(=O)N[C@H](Cc1cccnc1)C(=O)N[C@@H](CO)C(=O)N[C@@H](Cc1ccc(Nc2n[nH]c(N)n2)cc1)C(=O)N[C@H](Cc1ccc(Nc2n[nH]c(N)n2)cc1)C(=O)N[C@@H](CC(C)C)C(=O)N[C@@H](CCCCNC(C)C)C(=O)N1CCC[C@H]1C(=O)N[C@H](C)C(N)=O.CC(=O)O [PRAZARELIX ACETATE] (Ac-[d2Nal][dPhe(4-Cl)][d3Pal]S[Phe(4-NH(5-NH2triazol-3-yl))][X1]L[Lys(iPr)]P[dA]-NH2)	–	93	70	–	–	Inhibition (Rattus norvegicus [9]): >80%; ED50 (Rattus norvegicus [8]): 19 µg/mL; HR (Rattus norvegicus [10]): 17%
